# Source: PubChem (several laboratories)
# Dynein transport – inhibitors of GR-EGFP nuclear translocation, primary screen, dynein cargo transport inhibitor project, imaging, high-content, 3617.4 mouse cells; test concentration mostly 20 µM; stimulated with dexamethasone, 1 µM; hits give low values; z-score, hits read low; 0.47% of 220,000 active;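 active means plate z-score of nuclear minus cytoplasmic receptor signal below a set negative limit, without overly bright fluorescence or cell loss, cut at about -3.5 in these data, passing the limit was not always enough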;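 further: z-score of nuclear minus cytoplasmic ring GR-EGFP intensity difference per well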
#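 Also added – dexamethasone, 1.0 µM final · Buffer or medium – tet-free, stripped-serum medium · Schedule – induction 48 h, compound 1 h, agonist 30 min · Detection – formaldehyde fixation, Hoechst nuclear stain, 10x automated fluorescence imaging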
# ABHD5 PLIN5 PPI – ABHD5-PLIN5 interaction inhibitors, primary screen, cell lysate, split luciferase complementation, luminescence. 0.78% of 360,000 active. Split G. princeps luciferase complementation, 4 h. inhibition, % at 4 µM;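 active means inhibition above the mean inhibition across every tested compound plus 3 SD, cut at about 22% in these data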;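 further: 0% = DMSO only wells and the 100% control is not disclosed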
# TLR9-MyD88 inh – inhibitors of TLR9-MyD88 association in cells, primary screen, cell-based, CHO, BLA complementation, fluorescence; inhibition, % at 4.98 µM; CCF4 FRET ratio; 0.21% of 340,000 active;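 active means inhibition above the mean over all tested compounds plus 3 SD, cut at about 21% in these data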;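 further: 0% = DMSO only wells and 100% = clavulanate BLA inhibitor control wells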
# NOD2 RIPK2 PPI – NOD2-RIPK2 binding disruptors in cells, primary screen, fluorescence, CHO cells, BLA complementation; Receptor-interacting serine/threonine-protein kinase 2 (Homo sapiens), O43353; CCF4 ratio; inhibition, % at 4.98 µM; 0.38% of 360,000 active; AID 624267, 2012; in the data active means inhibition above about 21%;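 further: 0% = vehicle only and 100% = reference blocker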
# TLR4 MyD88 comp – inhibitors of TLR4-MyD88 association in cells, primary screen, cell-based, HeLa CL3-4, BLA complementation, FRET ratio; HeLa CL3-4 TLR4/MyD88 BLA complementation; inhibition, % at 8.4 µM; 0.18% of 200,000 active; in the data active means inhibition above about 25%;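 further: 0% = vehicle and 100% = reference inhibitor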
# B2AR ag – beta2AR agonists driving receptor internalization, primary screen, cell-based, FAP fluorogen, flow cytometry | response, % (concentration not given with the values) | 0.43% of 340,000 active | Am2.2-beta2AR cells | AID 504454, 2011 | Beta-2 adrenergic receptor (Homo sapiens), P07550;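 active means response above a set limit, near 3 SD of response in nonfluorescent compounds, cut at about 42% in these data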
# Target sequence (P07550 whole entry, looked up): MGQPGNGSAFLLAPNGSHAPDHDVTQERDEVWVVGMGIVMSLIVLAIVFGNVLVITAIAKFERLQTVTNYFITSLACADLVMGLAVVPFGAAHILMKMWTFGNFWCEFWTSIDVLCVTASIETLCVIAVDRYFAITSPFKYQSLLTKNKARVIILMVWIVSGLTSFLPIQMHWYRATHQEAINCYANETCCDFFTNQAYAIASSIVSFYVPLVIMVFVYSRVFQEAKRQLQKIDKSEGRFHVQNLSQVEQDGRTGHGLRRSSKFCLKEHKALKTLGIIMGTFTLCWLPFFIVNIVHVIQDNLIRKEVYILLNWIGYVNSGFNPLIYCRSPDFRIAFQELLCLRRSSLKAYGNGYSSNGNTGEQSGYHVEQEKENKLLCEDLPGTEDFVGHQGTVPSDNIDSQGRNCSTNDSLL
# TLR9-MyD88 cf – TLR9-MyD88 association inhibitors, retest, confirmation, cell-based, CHO, BLA complementation, fluorescence, triplicate; inhibition, % at 4.98 µM; CCF4 FRET ratio; shares compounds with TLR9-MyD88 inh; 51% of 680 active;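 active means mean inhibition across three repeats above about 21% taken from the earlier screen, limit read from the data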;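 further: blue over green emission ratio reports constitutive TLR9 MyD88 association via BLA complementation; 0% = DMSO vehicle wells and 100% = clavulanate BLA inhibitor wells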
# BLA counter – beta-lactamase reporter inhibitors in CHO cells, artefact control for TLR9-MyD88 binding inhibitor project, cell-based, fluorescence; shares compounds with TLR9-MyD88 inh; AID 540251, 2011; inhibition, % at 4.98 µM; CHO-BLA cells, CCF4 FRET ratio, BLA reporter; 7% of 680 active;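 active means mean inhibition above a 50% cutoff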;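 further: counterscreen of TLR9-MyD88 hits on CMV-driven BLA in CHO-K1 cells; 0% = DMSO alone and 100% = clavulanate blocking BLA; higher means less blue over green ratio so more BLA blockade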
# TLR9 CHO tox – CHO cell viability loss – luminescence, single concentration, cytotoxicity control for TLR9-MyD88 binding inhibitor project; shares compounds with TLR9-MyD88 inh; TLR9-MyD88 CHO cells cytotoxicity; inhibition, % at 4.98 µM; 39% of 680 active; AID 588336, 2011; in the data active means inhibition above about 11%
# The depositor's hits bear a star; / = no result shown. Sampled rows, rich in hits. Any-hit rate of the full collection: about 1.6%.
SMILES,Dynein transport,ABHD5 PLIN5 PPI,TLR9-MyD88 inh,NOD2 RIPK2 PPI,TLR4 MyD88 comp,B2AR ag,TLR9-MyD88 cf,BLA counter,TLR9 CHO tox
COc1ccc(S(=O)(=O)N2CCCCC2)cc1NC(=O)c1ccc([N+](=O)[O-])o1,-0.0524,-0.4,22.2*,10.1,9.0,9.8,3.0,5.6,22.1*
CN(C)CCCN(C(=O)COc1ccc(Cl)cc1)c1nc2c(F)cccc2s1,0.0399,1.6,4.2,-5.7,1.7,-9.3,/,/,/
Cc1ccc(N2N=C(c3ccc(F)cc3)CC2c2ccco2)cc1 (configuration not stated),-0.217,-2.1,-26.3,-4.7,-20.5,33.1,/,/,/
COC(=O)[C@]12CCCCC=C1N(Cc1ccc3c(c1)OCO3)C(=O)[C@H](CC(=O)N1CCC(c3ccccc3)CC1)C2,/,5.2,/,-17.1,/,/,/,/,/
CCCCN(C)C(=O)c1sc(=O)n(CC(=O)c2ccccc2OC)c1C,/,-6.1,/,-0.5,/,/,/,/,/
CSc1ccc(CNCC(O)c2ccccc2)cc1 (configuration not stated),0.241,-2.8,-7.1,-17.1,-1.0,-2.4,/,/,/
COc1ccncc1-c1csc(C(O)c2ccccc2)n1 (configuration not stated),/,0.7,/,1.1,/,/,/,/,/
CCOC(=O)COc1ccc2c(C#N)c3ccccn3c2c1,0.471,-6.5,25.8*,3.8,14.8,-3.9,2.7,6.3,1.1
CSc1nc2sc3c(c2c2nnnn12)CC(C)(C)OC3,0.264,/,/,/,0.5,/,/,/,/
COc1ccc(N=Cc2sc(O)c3ccccc23)cc1,-1.74,-21.9,22.3*,2.1,21.0,-83.8,20.9*,18.3,-1.1
CCCCN(Cc1cc2ccccc2[nH]c1=O)S(=O)(=O)c1ccc(C)cc1,/,-0.4,-3.7,10.4,/,-15.4,/,/,/
Clc1ccc2nc(C(Cl)(Cl)Cl)[nH]c2c1,/,13.1,11.1,-12.2,/,/,/,/,/
COc1ccc(NC(=O)/C(Cl)=C(/Cl)S(=O)Cc2ccc(Cl)cc2)cn1 (configuration not stated),-5.44*,95.6*,54.5*,67.6*,24.6,-401.3,55.7*,36.1,98.8*
Cc1[nH]n(-c2ccccc2)c(=O)c1C=NCC1CCCO1 (configuration not stated),-0.525,-2.0,26.2*,-4.5,-6.4,-0.3,4.3,-1.1,2.2
COc1ccc(C(=O)NCC(=O)N/N=C/C(C)=C/c2ccccc2)cc1OC,0.532,4.2,20.9*,1.8,0.0,22.6,0.7,-2.3,-0.8
COc1ccccc1NS(=O)(=O)NC(=O)c1c(C)[nH]c2ccccc12,/,-5.9,21.5*,-6.4,/,0.2,-2.4,-3.7,2.7
O=Nc1c(O)n(Cc2cccc(C(F)(F)F)c2)c2ccccc12,-0.802,-2.4,33.5*,13.5,11.9,-0.2,8.7,9.0,1.9
COc1ccc(Cc2c(-c3cccc(Cl)c3)nc3ccc(C)cn23)c(C)c1,/,0.1,/,-5.3,/,/,/,/,/
Cc1ccc(NC(=O)c2cc(N3C(=O)C=CC3=O)ccc2N2CCOCC2)cc1Cl,-3.27,21.7,32.3*,-0.6,1.1,76.2*,54.9*,18.3,97.3*
COc1cccc(C2C=C(c3ccc(Br)s3)Nc3ncnn32)c1OC (configuration not stated),0.288,-2.9,27.4*,31.4*,20.9,1.4,5.1,4.9,2.4
